Assay results as given in the EternaBench riboswitch data.

Tested on: MS2 coat protein
Test: apparent Kd, MS2 coat protein; higher = weaker binding; RNA-MaP array; FMN 200 µM where present
In short: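 The apparent Kd comes from binding curves fitted cluster by cluster, filtered, and summarised as a median. Those curves followed SNAP-549-labelled MS2 coat protein from 0.7 or 1.5 nM, doubling to 3 µM, on Illumina sequencing-chip clusters where stalled E. coli RNA polymerase had transcribed the designs, without and then with constant ligand. The buffer was 100 mM Tris-HCl pH 7.5, 80 mM KCl, 4 mM MgCl2, BSA, DTT, yeast tRNA and Tween-20, and green signal was normalised to red-channel RNA signal and control-cluster median Fmax.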

[1] = designed as: OFF switch for flavin mononucleotide, no ligand
[2] = ligand present: flavin mononucleotide, designed as: OFF switch for flavin mononucleotide
[3] = designed as: ON switch for flavin mononucleotide, no ligand
[4] = ligand present: flavin mononucleotide, designed as: ON switch for flavin mononucleotide

| Sequence | apparent Kd [1] | apparent Kd [2] | apparent Kd [3] | apparent Kd [4] |
| --- | --- | --- | --- | --- |
| CUUUAGUGAGGAUAUCAGUAGUAAUACAAUAGUAUUACUACUGAGAAGGCACAUGAGGAUCACCCAUGUUCUUC | 17.3 nM | 50 nM |  |  |
| GCUCUAUGCUAGAAGGCGUGAAACAUGAGGAUCACCCAUGUCAAAGAAGUGAGGAUAUAGCAUAGAGCAAAAGUGCGAAAGCAC |  |  | 16.9 nM | 7.32 nM |
| CGUGCGUAUGUGAGGAUAUGCUGGUCCUUGGCUCGGCAGAAGGCACAUGAGGAUCACCCAUGUGGUGUCGUACC | 21.9 nM | 58.6 nM |  |  |
| AGGGCAACAGGAUAUCAUACAAUCUACAUGAGGAUCACCCAUGUGCCUCUUUUCAUACUGUGAGAAGGGUUGUCGG | 64.8 nM | 63.8 nM |  |  |
| AACAAUUAGUAAGGAUAUACUAGCGAUUAGCUUGUAGAAGGUACAGUCUUAUGUAUAACAAAUUAACAUGAGGAUCACCCAUGU |  |  | 10.4 nM | 7.88 nM |
| UGAUAGCACAGAGGAUAUGCGUAGAGUUAUCACUACAUGAGGAUCACCCAUGUAGAAGGCUGUGCUAUCUAAGUCGGAAACGAC | 5.89 nM | 6.17 nM |  |  |
| GUUAGUUAAGGAUAUACAGGGAGCUGCGGCGUCUCGCCGCAACAUGAGGAUCACCCAUGUAGAAGGUGACCUUU | 529 nM | 406 nM |  |  |
| GCACGGCAUGUAGGAUAUCGAGCUCAAAGAGCUCGAGAAGGACAUGAGGAUCACCCAUGUGCUCACAGACAGUGAGCGCUGUGC | 25.1 nM | 91.5 nM |  |  |
| GGAUCGAGUGUGAGGAUAUGCUGGUCCUAAGAUCAGCAGAAGGCACAUGAGGAUCACCCAUGUGAAAACGGUCC | 26 nM | 182 nM |  |  |
| UUUCAGCUCACAUGAGGAUCACCCAUGUCGGUUCGCCCGGACAGAAGGCACCCAUGACAAUGCGGUGAGGAUAUGUCAGCAAGG |  |  | 193 nM | 19.3 nM |
| AGAGUGUGAGGAUAUAUGGUGAAGAUGAAGGGAUAGAAGGAGUAGAAGGUACAUGAGGAUCACCCAUGUUAGGA | 25.2 nM | 25.7 nM |  |  |
| CACAAGAAAGUCGAAGGUUGAAGUAGAAGGACAACAACAUGACAUGAGGAUCACCCAUGUGCCAUGUAGGAUAUGCUUUAAUCG | 9.14 nM | 8.28 nM |  |  |
| CGUCGAAAUGUAGGAUAUCUGCACGAUUAGUGCAGAGAAGGACAUGAGGAUCACCCAUGUAGAUCACGACGAAUUAAUUUAAUU | 60.7 nM | 480 nM |  |  |
| ACCUCACAUGAGGAUCACCCAUGUCAGGAUAUGUACCCGAUCAAGUCAGAGAUUGGGAGCAGAAGGGACUGCGG | 119 nM | 34.5 nM |  |  |
| GUCAGCUCGUGAGGAUAUACAACACUGCUUCGGCAGUGUAUUAAGAUCACAUGAGGAUCACCCAUGUAGAAGGCCCGAGCUGAU | 10.2 nM | 139 nM |  |  |
| AAAGAACAUGAGGAUCACCCAUGUGAGGAUAUACGAGCGUGAGAAAGAUAAAACGAGCGUAGAAGGCACAAGAA | 76.9 nM | 81.5 nM |  |  |
| UUGGACGUCGUAGGAUAUGUAGGAUGUUCCUACAUGAGGAUCACCCAUGUUGACAUGGAAGAAGGACAGAAGGACGAUGUCCAU |  |  | 547 nM | 27 nM |
| UAGAUUUAUGUAGGAUAUACAUUUUGUACGUAUGUAGAAGGACAUGAGGAUCACCCAUGUAAAUAAAUAUUAAAUAUCAUAAUU | 50.5 nM | 32.4 nM |  |  |
| GUCCUACAUGAGGAUCACCCAUGUAAGGAUAUGCUAGCGGUCGGCUGACUGACUGCUAGCAGAAGGUACAUGAU | 17.5 nM | 24.6 nM |  |  |

| Sequence | apparent Kd [1] | apparent Kd [2] | apparent Kd [3] | apparent Kd [4] |
| --- | --- | --- | --- | --- |
| AUGUAGCUAGGAUAUACAUAGAUACAGAUUCAUGUAGAACUACAUGAGGAUCACCCAUGUAGAAGGAGCUAAAA | 28.7 nM | 50.4 nM |  |  |
| AAAUAAAGGACUAAGGAUAUAUCGCAUGACACAUGAGGAUCACCCAUGUGGUAACACAGAGGGUGAUAGAAGGUAGUCCACAAACA |  |  | 404 nM | 75.8 nM |
| ACGCUCAGAGGAUAUACAUGAGGAUCACCCAUGUGUUACCGAGGAGUACGGUCGUCACGUAGAAGGCUGGGUAA | 17.9 nM | 63.2 nM |  |  |
| CACAAUCUAUCUGAGGAUAUCAUGAAAAAAACAUGAGGAUCACCCAUGUGCAGGAAAACUGCAUAUGAGAAGGCAGAUAGAUUGC |  |  | 613 nM | 29.1 nM |
| GUACUGAAGCUUUGCUUUAGUCGUACAUGAGGAUCACCCAUGUAGGAUAUGGUAGGCAUUGCUUACUAGAAGGAUAGAGUGAUC | 85 nM | 54.9 nM |  |  |
| UGUAAUGCUAUUGCAGAGGUUUAGAAGGAUAUACAUCGACAUGACCGUACAUGAGGAUCACCCAUGUAGAAGGUCUAACUUCGU | 5.61 nM | 5.55 nM |  |  |
| CAGUACUGAGGAUAUACAUGAGGAUCACCCAUGUGCCUAAGGUAGGAUACUACCAUUAGUAGAAGGCAGUACUG | 13.8 nM | 29.6 nM |  |  |
| UGCCUUAGAGGAUAUACAUUGAAUUUGAUUCAUGUAAAACUACAUGAGGAUCACCCAUGUAGAAGGCUAGGGCU | 19.1 nM | 37.1 nM |  |  |
| UAGAUGGGAGGAUAUGCGUAGAUACGGAUUCGUGUAGUGCUACAUGAGGAUCACCCAUGUAGAAGGCCCGUCUU | 15.2 nM | 18.3 nM |  |  |
| CAGUACUGAGGAUAUACAUGAGGAUCACCCAUGUGGUCCAGCUAGGAAACUAGCACGUGUAGAAGGCAGUACUG | 36.1 nM | 56.5 nM |  |  |
| CUAAAUCAUGUAGGAUAUGCGUGGCGAAGCUAUGCAGAAGGACAUGAGGAUCACCCAUGUCAAAAUUUCUGCGUACAGACGGAA | 15.5 nM | 30.7 nM |  |  |
| CAUCCACAUGAGGAUCACCCAUGUCAGGAUAUCGCGCGCGCGUUUUCGGUCUUUCGCGCGAGAAGGGACGACUG | 15.4 nM | 16.3 nM |  |  |
| AGGUAAGAGUUAAUUGUGACGGUGAGAAGGCAAAAGGUUGUGAUUAACAUGAGGAUCACCCAUGUUGAGGAUAUCACCACCUUC | 6.95 nM | 8.81 nM |  |  |
| GAUUCACAUGAGGAUCACCCAUGUGAGGAUAUCUAGGUGCGGAGGCUAAGACCUCCAGAGAGAAGGCACAUGGC | 24.2 nM | 36.8 nM |  |  |
| GAGGCUAAAGGAUAUACAUGAGGAUCACCCAUGUGGAGGAAGGUUAGAUGAGGAGAAGGUAGAAGGUUAGGCGG | 37.3 nM | 30.9 nM |  |  |
| CCGGAAGUACAGGAUAUCGUAUCGGAUACGAUACGAGAAGGGUAUACAUGAGGAUCACCCAUGUGUCCUACCGG | 29.3 nM | 31.5 nM |  |  |
| AAAUCGGCAGGAUAUACAUGAAAAUUAAAAAAAAAAAAAAAACAUGAGGAUCACCCAUGUAGAAGGGUCAAAAA | 88.9 nM | 89.2 nM |  |  |
| GUCAUGUCAGGAUAUGCUUAUGAUGGGUGCUCAGACAUGAUGCAGAAGGGACAUGAGGAUCACCCAUGUACUGU | 62.5 nM | 62.5 nM |  |  |
| AUCAUGAGAGGAUAUACAUGAGGAUCACCCAUGUUCUUAUCUCGUCGUGCUCCAUUACGUAGAAGGCUCAUUUA | 16 nM | 49.2 nM |  |  |

| Sequence | apparent Kd [1] | apparent Kd [2] | apparent Kd [3] | apparent Kd [4] |
| --- | --- | --- | --- | --- |
| UGGUACUAGGGAGGAUAUGGGAAGAUACAUGAGGAUCACCCAUGUUUAAGAAUGCCGAGAGGGAACUAGAAGGCCCUAGUACCU |  |  |  | 14.5 nM |
| UCGGCGCGAGGAUAUGCGGUUUGUGCUUUGGGCCCUGGCGUACAUGAGGAUCACCCAUGUAGAAGGCGCGUUGC | 19.4 nM | 20 nM |  |  |
| GUAGUCAGUAAUGAAAGCCCGGGCGCAGAAGGCCAGACACAUGAGGAUCACCCAUGUAUCCCUAUGGAGGAUAUGUGUCACGUG |  |  | 113 nM | 30.5 nM |
| UUUGUGUCAGGAUAUGAGUCGUAGAACAAUAGUACUACGUCUCAGAAGGGACAUGAGGAUCACCCAUGUGCCUC | 35.4 nM | 281 nM |  |  |
| UUGUUUUGAAAUUAACAUGAGGAUCACCCAUGUCUUGACACAGAGGAUAUACAUGAAUGUAGGUAGUAGAAGGCUGUUUAGUGU |  |  | 79.5 nM | 60 nM |
| UGGCUACAUGAGGAUCACCCAUGUCAGGAUAUGCCGUCGGCUUGCGUUCGUCGUUUGGGUAGAAGGGACUGCGG | 83.1 nM | 91.5 nM |  |  |
| GGUCCACAUGAGGAUCACCCAUGUUAGGAUAUCUCCCGCCUCCUCACUGGAGACGGACAGAGAAGGAACAUCAA | 23.6 nM | 74.7 nM |  |  |
| UUUCCUUGUGUGAGGAUAUACUUGUUUGUGUUUUUGUAGAAGGCACAUGAGGAUCACCCAUGUACUCUUUCCUG | 35.1 nM | 54.3 nM |  |  |
| UGAGCGACCACAGGAUAUACUUAGGAAGACCGAGUAGAAGGGUGGAAGAGCGUGCAGUGACAUGAGGAUCACCCAUGUGGUUGU |  |  | 156 nM | 70.1 nM |
| GUAGCUAUCGGAGGAUAUUCAUACCGUAAACGGACAUGAGGAUCACCCAUGUAGCGAAAGCCUUGGGAGAAGGCCGAUAGCUAC |  |  | 942 nM | 88.8 nM |
| UGUUGUAUUACAGGAUAUCUAUGGUUUUUAUUUAGAGAAGGGUAUUCACAUGAGGAUCACCCAUGUAUAUACGAGGAAGUUGUG |  |  | 57.5 nM | 63.7 nM |
| UACAGACAUGAGGAUCACCCAUGUGAGGAUAUCCAUAACGAUAUUACAAGUAUGACAGGGAGAAGGCACAGCAA | 41.3 nM | 52 nM |  |  |
| AAUUGUAGAACAAUCACUACCAGUCAGGAUAUACAUGAGGAUCACCCAUGUCGUGUCGACAGCAUGUAGAAGGGACGGUUAUAU | 51.6 nM | 115 nM |  |  |
| GUUAUUAUUAGUUCAUACUAUAAGAUAGAAGGUGAUUUAUUGACAUGAGGAUCACCCAUGUAAUUCAAGGAUAUGUAGAUACUC |  |  | 374 nM | 248 nM |
| GCUCAGUAAGGAUAUUAAUGACGCUGUUAUUCAGCGUCAGCUGAGAAGGUACAUGAGGAUCACCCAUGUGGUGA | 210 nM | 117 nM |  |  |
| GUUGGAUGAGGAUAUCGAGGUUAGUACAUGAGGAUCACCCAUGUUAUCCAGGUGUCGGUUCGAGAAGGCAUUGGAC | 32.6 nM | 114 nM |  |  |
| AUUGACUGAGGAUAUUGUACUGCUGACAUGAGGAUCACCCAUGUAUGCUAACUCGGCCGUCGAGAAGGCAGUCAUG | 29.2 nM | 17.3 nM |  |  |
| AGACCCAUGACAUGACAUGACAUGAGGAUCACCCAUGUUUACAAGGAUAUGUUGAUGAAACAUCAACAGAAGGUGUAAUGGGCU | 20.9 nM | 73.1 nM |  |  |
